Active and inactive are the calls of the source.
Legend:
Mus musculus [1] = experiment: Compound was evaluated for the antimalarial activity against Plasmodium berghei in mice (Mus musculus) at the dose 20 (mg/kg) administered subcutaneously; assay type: functional
Summary of the method: (§1)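 P. berghei-infected mice, five per dose group; one subcutaneous dose given 72 h after infection. Read-out is the increase in mean survival time over infected controls, counted as active when the increase is at least 100%. Cures are mice alive out of five at 60 days post-infection. Testing was done at Rane Laboratories, University of Miami.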

Mus musculus [2] = experiment: Compound was evaluated for the antimalarial activity against Plasmodium berghei in mice (Mus musculus) at the dose 320 (mg/kg) administered subcutaneously; (C) is the number of mice (Mus musculus) surviving out of five at 60 days post-infection; assay type: functional; summary of the method: as §1
Mus musculus [3] = experiment: Compound was evaluated for the antimalarial activity against Plasmodium berghei in mice (Mus musculus) at the dose 160 (mg/kg) administered subcutaneously; (C) is the number of mice (Mus musculus) surviving out of five at 60 days post-infection; assay type: functional; summary of the method: as §1
Mus musculus [4] = experiment: Compound was evaluated for the antimalarial activity against Plasmodium berghei in mice (Mus musculus) at the dose 40 (mg/kg) administered subcutaneously; assay type: functional; summary of the method: as §1
Mus musculus [5] = experiment: Compound was evaluated for the antimalarial activity against Plasmodium berghei in mice (Mus musculus) at the dose 80 (mg/kg) administered subcutaneously; (C) is the number of mice (Mus musculus) surviving out of five at 60 days post-infection; assay type: functional; summary of the method: as §1
Mus musculus [6] = experiment: Compound was evaluated for the antimalarial activity against Plasmodium berghei in mice (Mus musculus) at the dose 80 (mg/kg) administered subcutaneous; (A) active; assay type: functional; summary of the method: as §1
Mus musculus [7] = experiment: Compound was evaluated for the antimalarial activity against Plasmodium berghei in mice (Mus musculus) at the dose 320 (mg/kg) administered subcutaneously; (A) active; assay type: functional; summary of the method: as §1
Mus musculus [8] = experiment: Compound was evaluated for the antimalarial activity against Plasmodium berghei in mice (Mus musculus) at the dose 640 (mg/kg) administered subcutaneously; (C) is the number of mice (Mus musculus) surviving out of five at 60 days post-infection; assay type: functional; summary of the method: as §1
Mus musculus [9] = experiment: (§2) Compound was evaluated for the antimalarial activity against Plasmodium berghei in mice (Mus musculus) at the dose 80 (mg/kg) administered subcutaneously; assay type: functional; summary of the method: as §1
Mus musculus [10] = experiment: Compound was evaluated for the antimalarial activity against Plasmodium berghei in mice (Mus musculus) at the dose 160 (mg/kg) administered subcutaneously; (A) active; assay type: functional; summary of the method: as §1
Mus musculus [11] = experiment: Compound was evaluated for the antimalarial activity against Plasmodium berghei in mice (Mus musculus) at the dose 40 (mg/kg) administered subcutaneously; (A) active; assay type: functional; summary of the method: as §1
Mus musculus [12] = experiment: Compound was evaluated for the antimalarial activity against Plasmodium berghei in mice (Mus musculus) at the dose 20 (mg/kg) administered subcutaneously; (A) active; assay type: functional; summary of the method: as §1
Mus musculus [13] = experiment: Compound was evaluated for the antimalarial activity against Plasmodium berghei in mice (Mus musculus) at the dose 40 (mg/kg) administered subcutaneously; (C) is the number of mice (Mus musculus) surviving out of five at 60 days post-infection; assay type: functional; summary of the method: as §1
Mus musculus [14] = experiment: Compound was evaluated for the antimalarial activity against Plasmodium berghei in mice (Mus musculus) at the dose 80 (mg/kg) administered subcutaneously; IA is defined as inactive.; assay type: functional, organism-based
Mus musculus [15] = experiment: as §2; assay type: functional; remark: listed apart in the source

| SMILES | Delta MST (Mus musculus [1]) [days] | No. of cures (Mus musculus [2]) | No. of cures (Mus musculus [3]) | Delta MST (Mus musculus [4]) [days] | No. of cures (Mus musculus [5]) | No. of cures (Mus musculus [8]) | further results |
| --- | --- | --- | --- | --- | --- | --- | --- |
| CCCCNCC(O)c1cc(-c2ccc(Cl)cc2)cc(-c2ccc(Cl)cc2)c1 (stereo unspecified) | 0.5 | 5 | 5 | 1.3 | 3 |  |  |
| CCCCN(CCCC)CC(O)c1cc(/C=C/c2ccc(C(F)(F)F)cc2)cc(/C=C/c2ccc(C(F)(F)F)cc2)c1 (stereo unspecified) | 0.5 | 5 | 5 | 0.5 |  |  | Delta MST (Mus musculus [6]): 8.1 days |
| CCCCN(CCCC)CC(O)c1cc(-c2ccc(Cl)cc2)cc(-c2ccc(Cl)cc2)c1 (stereo unspecified) | 0.3 |  |  | 0.5 |  | 5 | Delta MST (Mus musculus [7]): 13.9 days; Delta MST (Mus musculus [9]): 4.1 days; Delta MST (Mus musculus [10]): 9.7 days |
| CCCCN(CCCC)CC(O)c1cc(-c2ccc(Cl)cc2)nc(-c2ccc(Cl)cc2)c1 (stereo unspecified) | 2.3 | 4 | 3 |  | 3 | 5 | Delta MST (Mus musculus [11]): 15.7 days |
| CCCCNCC(O)c1cc(-c2ccc(Cl)cc2)nc(-c2ccc(Cl)cc2)c1 (stereo unspecified) |  | 5 | 3 |  | 2 | 5 | Delta MST (Mus musculus [12]): 10.8 days; No. of cures (Mus musculus [13]): 1 |
| CCCCNCC(O)c1cc(/C=C/c2ccc(C(F)(F)F)cc2)nc(/C=C/c2ccc(C(F)(F)F)cc2)c1 (stereo unspecified) |  |  |  |  |  |  | Delta MST (Mus musculus [14]): inactive |
| CCCCNCC(O)c1cc(/C=C/c2ccc(C(F)(F)F)cc2)cc(/C=C/c2ccc(C(F)(F)F)cc2)c1 (stereo unspecified) |  |  |  |  |  |  | Delta MST (Mus musculus [14]): inactive |
| CCCCN(CCCC)CC(O)c1cc(/C=C/c2ccc(C(F)(F)F)cc2)nc(/C=C/c2ccc(C(F)(F)F)cc2)c1 (stereo unspecified) | 0.2 | 5 | 5 | 2.9 |  | 5 | No. of cures (Mus musculus [15]): 2 |
